Results taken from publication PMC4814305 (The Biochemical journal, 2016).
“And” between values parts separate entries of the source, which are not always exact repeats. Equal entries are not always repeated. “Also recorded” adds a separate entry of the source. Values belong to the compound of their own block, whether it stands above or below them.

Experiments:
[1] = target: T1, mitochondrial pyruvate carrier (MPC) (Rattus norvegicus, UniProt P38718+P63031); test: [1-14C] pyruvate uptake into isolated rat liver mitochondria; format: biochemical
T1 sequence (P63031 1-109): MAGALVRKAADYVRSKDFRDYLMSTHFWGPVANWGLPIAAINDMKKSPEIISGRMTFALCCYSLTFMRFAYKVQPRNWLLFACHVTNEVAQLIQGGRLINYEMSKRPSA
T1 sequence (P38718 1-127): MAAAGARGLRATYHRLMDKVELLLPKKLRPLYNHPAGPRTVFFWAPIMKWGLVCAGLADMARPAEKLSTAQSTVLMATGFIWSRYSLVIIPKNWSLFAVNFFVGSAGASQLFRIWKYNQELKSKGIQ
How it was run: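 Liver mitochondria from male Wistar rats (~275 g) were isolated by homogenisation, differential and Percoll centrifugation, then held 2 min on ice at 6 mg protein/mL with test compound. Uptake ran in pH 6.8 KCl/MOPS/EGTA buffer with 1 μM rotenone, 60 μM [1-14C]pyruvate and 3H2O at 9°C, stopped at 45 s by rapid sedimentation. Four replicates per concentration, 3 preparations; Ki fitted from % of control, mean ± S.E.M.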

[2] = test system: DB-1 human melanoma cells; test: L-lactate output and intracellular [L-lactate] of DB-1 melanoma cells; format: cell-based; conditions: DB-1 cells, 1 h, vs DMSO
MCT2 = target: T2, MCT2 (Rattus norvegicus, UniProt Q63344); test: [U-14C] L-lactate uptake by Xenopus laevis oocytes expressing MCT2; format: cell-based; conditions: cooperative inhibition fit
T2 sequence (Q63344 1-489): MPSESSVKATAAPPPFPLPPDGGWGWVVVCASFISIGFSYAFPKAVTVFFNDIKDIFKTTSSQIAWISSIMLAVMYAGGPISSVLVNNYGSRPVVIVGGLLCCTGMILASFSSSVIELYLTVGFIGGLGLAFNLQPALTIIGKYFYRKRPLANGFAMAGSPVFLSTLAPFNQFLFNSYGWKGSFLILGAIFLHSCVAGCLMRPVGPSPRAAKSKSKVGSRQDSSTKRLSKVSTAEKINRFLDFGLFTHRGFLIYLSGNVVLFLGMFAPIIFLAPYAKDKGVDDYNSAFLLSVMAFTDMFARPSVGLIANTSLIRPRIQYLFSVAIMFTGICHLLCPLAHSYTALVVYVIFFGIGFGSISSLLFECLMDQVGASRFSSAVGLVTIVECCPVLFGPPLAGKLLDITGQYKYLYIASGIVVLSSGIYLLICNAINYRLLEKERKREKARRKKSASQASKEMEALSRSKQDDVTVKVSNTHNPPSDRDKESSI
T2 sequence (O88775 34-328 partner): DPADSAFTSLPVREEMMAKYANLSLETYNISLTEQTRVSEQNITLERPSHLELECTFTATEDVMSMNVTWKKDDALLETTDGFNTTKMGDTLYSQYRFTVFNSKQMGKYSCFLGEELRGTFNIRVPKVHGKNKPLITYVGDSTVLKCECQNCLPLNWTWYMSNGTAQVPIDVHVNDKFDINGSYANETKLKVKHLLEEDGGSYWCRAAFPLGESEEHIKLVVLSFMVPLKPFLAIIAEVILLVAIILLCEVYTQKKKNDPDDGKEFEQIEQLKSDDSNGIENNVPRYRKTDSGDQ

MCT4 = target: T3, MCT4 (Homo sapiens, UniProt O15427); test: [U-14C] L-lactate uptake by Xenopus laevis oocytes expressing MCT4; format: cell-based; conditions: cooperative inhibition fit
T3 sequence (O15427 1-465): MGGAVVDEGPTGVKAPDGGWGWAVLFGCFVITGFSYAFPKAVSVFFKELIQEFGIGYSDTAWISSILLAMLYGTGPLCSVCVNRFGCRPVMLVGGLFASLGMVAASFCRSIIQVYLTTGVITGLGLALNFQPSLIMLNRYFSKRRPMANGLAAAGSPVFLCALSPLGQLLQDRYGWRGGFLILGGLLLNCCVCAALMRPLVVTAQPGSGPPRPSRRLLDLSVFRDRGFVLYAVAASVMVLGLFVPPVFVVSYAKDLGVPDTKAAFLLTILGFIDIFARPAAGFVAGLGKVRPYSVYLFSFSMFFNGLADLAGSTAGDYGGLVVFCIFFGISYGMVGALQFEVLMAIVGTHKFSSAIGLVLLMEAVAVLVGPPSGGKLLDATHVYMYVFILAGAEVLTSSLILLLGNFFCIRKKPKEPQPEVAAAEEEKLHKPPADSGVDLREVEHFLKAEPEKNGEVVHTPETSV

DB-1 xenografts = conditions: 100 mg/kg i.p., cited from earlier work
[3] = test system: uncoupled pyruvate oxidation by isolated rat heart mitochondria; test: Uncoupled pyruvate oxidation by rat heart mitochondria; format: biochemical
MCT1 = target: T4, MCT1 (Rattus norvegicus, UniProt P53987); test: [U-14C] L-lactate uptake by Xenopus laevis oocytes expressing MCT1; format: cell-based; conditions: cooperative inhibition fit
T4 sequence (P53987 1-494): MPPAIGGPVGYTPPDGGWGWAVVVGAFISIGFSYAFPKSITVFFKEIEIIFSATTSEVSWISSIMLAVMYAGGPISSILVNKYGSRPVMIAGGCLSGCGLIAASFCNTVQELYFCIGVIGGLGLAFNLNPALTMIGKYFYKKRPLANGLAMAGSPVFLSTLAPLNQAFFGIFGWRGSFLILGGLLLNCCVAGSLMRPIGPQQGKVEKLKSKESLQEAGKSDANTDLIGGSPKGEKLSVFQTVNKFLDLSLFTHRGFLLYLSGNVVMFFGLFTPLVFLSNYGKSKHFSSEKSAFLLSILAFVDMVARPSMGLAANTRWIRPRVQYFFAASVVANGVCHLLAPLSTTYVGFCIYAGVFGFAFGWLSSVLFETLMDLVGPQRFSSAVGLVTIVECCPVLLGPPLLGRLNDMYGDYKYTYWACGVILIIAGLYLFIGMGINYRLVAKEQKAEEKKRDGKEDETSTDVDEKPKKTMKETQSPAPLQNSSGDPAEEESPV

SMILES: N#CC(=Cc1ccc(O)cc1)C(=O)O [CHC, α-cyano-4-hydroxycinnamate]
- inhibition of mitochondrial pyruvate carrier (pyruvate uptake) ([1]; rat liver mitochondria, 10 μM inhibitor): > 90%

- Hill coefficient of inhibition of MCT2 (MCT2): 1.86 ± 0.34
- Hill coefficient of inhibition of MCT4 (MCT4): 1.65–1.85 and 1.84 ± 0.19
- IC50 ([3]; read-out: IC50 for inhibition of uncoupled pyruvate oxidation, 30°C, pyruvate + malate, FCCP): ~7 µM and ~7.5 µM
- Hill coefficient of inhibition of MCT1 (MCT1): 1.65–1.85 and 1.65 ± 0.23
- Ki [1]: 2.5 µM
SMILES: O=C(O)c1nn(Cc2ccc(Cl)cc2Cl)c2ccccc12 [LND, Lonidamine]
- increase of intracellular [L-lactate] ([2]; 40 μM LND): two-fold
- L-lactate output ([2]; 40 μM and 150 μM LND): decrease in L-lactate output
- L-lactate output ([2]; 150 μM LND): decreased L-lactate output; also recorded: L-lactate output decreased
- increase of intracellular [L-lactate] ([2]; 150 μM LND): > five-fold; also recorded: eight-fold
- L-lactate output ([2]; 1–10 μM LND): increased L-lactate output
- intracellular [L-lactate] ([2]; 1–10 μM LND): without a detectable increase
- tumour pHi after LND treatment (DB-1 xenografts; DB-1 xenografts in mice, within about 40 min, from 6.9 ± 0.1): 6.3 ± 0.1
- decrease in the tumour NTP/Pi ratio (DB-1 xenografts; DB-1 xenografts in mice, within about 3 hr): 66.8 ± 5.7%
- decrease in extracellular pH of the tumour (DB-1 xenografts; DB-1 xenografts in mice): ~ 0.2 pH units
- rise in tumour [L-lactate] (DB-1 xenografts; DB-1 xenografts in mice): three-fold
- change in pHi of liver (DB-1 xenografts; mice, 20 min post-injection): only a slight transient change
- change in NTP/Pi of the liver (DB-1 xenografts; mice, 40 min post-injection): only a transient small decrease
- change in NTP/Pi ratio of muscle and brain (DB-1 xenografts; mice): no change
- change in pHi of normal muscle or brain (DB-1 xenografts; mice): No significant change
- effect on uncoupled pyruvate oxidation ([3]; 30°C, 2 μM LND): without effect
- inhibition of uncoupled pyruvate oxidation ([3]; 30°C, 3 μM LND): ~ 15%
- inhibition of uncoupled pyruvate oxidation ([3]; 30°C, 10 μM LND): ~70%
